ChEMBL document CHEMBL4033795, “Design, Synthesis, and Structure-Activity Relationship Study of 2-Oxo-3,4-dihydropyrimido[4,5- d]pyrimidines as New Colony Stimulating Factor 1 Receptor (CSF1R) Kinase Inhibitors” (J Med Chem, 2018)

Key:
Homo sapiens [1] = organism: Homo sapiens; assay: Selectivity ratio of IC50 for recombinant human His-tagged FLT3 (564 to 958 residues) expressed in baculovirus to IC50 for recombinant human His-tagged CSF1R cytoplasmic domain (538 to 910 residues) expressed in baculovirus
[2] = molecular target: Tyrosine-protein kinase Lyn (Homo sapiens) (UniProt P07948); assay: Inhibition of recombinant human LYN-A expressed in bacterial expression system at 100 nM by KINOMEscan assay relative to control
Chain of Tyrosine-protein kinase Lyn (Homo sapiens) (P07948 2-512 limits assumed): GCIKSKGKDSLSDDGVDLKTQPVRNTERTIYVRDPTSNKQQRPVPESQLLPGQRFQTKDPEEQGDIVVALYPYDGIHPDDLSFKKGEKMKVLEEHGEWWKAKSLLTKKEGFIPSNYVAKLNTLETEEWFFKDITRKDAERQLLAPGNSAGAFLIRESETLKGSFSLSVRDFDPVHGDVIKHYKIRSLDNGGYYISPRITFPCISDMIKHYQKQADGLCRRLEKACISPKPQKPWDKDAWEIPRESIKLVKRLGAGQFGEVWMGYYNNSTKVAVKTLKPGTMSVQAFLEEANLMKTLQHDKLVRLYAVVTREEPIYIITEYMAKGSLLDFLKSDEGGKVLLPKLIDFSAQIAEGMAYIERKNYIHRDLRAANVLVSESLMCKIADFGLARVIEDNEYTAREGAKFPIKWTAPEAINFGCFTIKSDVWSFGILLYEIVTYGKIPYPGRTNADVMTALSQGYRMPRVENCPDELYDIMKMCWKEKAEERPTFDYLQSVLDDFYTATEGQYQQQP

[3] = molecular target: Ephrin type-A receptor 1 (Homo sapiens) (UniProt P21709); assay: Inhibition of recombinant human EPHA1 (V588 to I913 residues) expressed in bacterial expression system at 100 nM by KINOMEscan assay relative to control
Chain of Ephrin type-A receptor 1 (Homo sapiens) (P21709 whole entry, the tested form may be a part): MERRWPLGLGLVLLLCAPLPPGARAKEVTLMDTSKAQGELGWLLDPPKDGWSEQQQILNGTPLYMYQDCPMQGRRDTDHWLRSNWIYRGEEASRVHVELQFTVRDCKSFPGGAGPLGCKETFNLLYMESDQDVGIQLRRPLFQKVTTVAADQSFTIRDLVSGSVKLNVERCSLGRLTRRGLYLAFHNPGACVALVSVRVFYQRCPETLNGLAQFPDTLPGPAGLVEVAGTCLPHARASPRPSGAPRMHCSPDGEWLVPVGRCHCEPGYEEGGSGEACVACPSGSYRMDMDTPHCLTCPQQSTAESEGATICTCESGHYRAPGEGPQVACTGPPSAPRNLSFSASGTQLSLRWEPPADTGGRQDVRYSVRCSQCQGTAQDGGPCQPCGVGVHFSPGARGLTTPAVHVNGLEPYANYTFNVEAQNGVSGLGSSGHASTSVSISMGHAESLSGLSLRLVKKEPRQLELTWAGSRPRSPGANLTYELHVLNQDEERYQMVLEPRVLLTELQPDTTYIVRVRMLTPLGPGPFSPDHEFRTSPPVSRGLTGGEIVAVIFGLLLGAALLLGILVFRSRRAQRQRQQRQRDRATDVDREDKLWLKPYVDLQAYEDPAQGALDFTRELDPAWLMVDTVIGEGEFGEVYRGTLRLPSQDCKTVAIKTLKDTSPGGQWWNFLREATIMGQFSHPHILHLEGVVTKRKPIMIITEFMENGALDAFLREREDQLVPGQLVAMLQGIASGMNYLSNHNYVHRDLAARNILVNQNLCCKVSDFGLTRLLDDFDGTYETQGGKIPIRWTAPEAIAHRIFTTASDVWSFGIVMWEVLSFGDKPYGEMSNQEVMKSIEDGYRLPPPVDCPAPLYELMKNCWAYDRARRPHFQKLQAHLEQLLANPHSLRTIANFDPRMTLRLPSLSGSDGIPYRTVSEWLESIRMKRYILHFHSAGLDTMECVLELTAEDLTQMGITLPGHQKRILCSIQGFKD

RAW264.7 [4] = assay: Inhibition of protumorigenic potential of mouse RAW264.7 cells assessed as abrogation of human LNCAP cell growth enhancement of macrophages at 0.08 uM co-cultured for 48 hrs by CCK8 assay relative to control; format: functional; conditions: RAW264.7, 48 h
In short: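 LNCaP cells, (2−4) × 10^5, were seeded in the lower transwell chamber. After 2 h, (1−2) × 10^6 RAW264.7 cells were added in a 0.4 μm insert. Compound at 0.016–2.0 μM was added to the top chamber and cells were cocultured 48 h at 37 °C. LNCaP cells were then imaged and counted by CCK8. Run three times, each in triplicate.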

Homo sapiens [5] = organism: Homo sapiens; assay: Selectivity ratio of IC50 for recombinant cytoplasmic human GST-tagged PDGFRalpha expressed in baculovirus to IC50 for recombinant human His-tagged CSF1R cytoplasmic domain (538 to 910 residues) expressed in baculovirus
[6] = molecular target: Platelet-derived growth factor receptor beta (Homo sapiens, UniProt P09619); assay: Inhibition of recombinant human PDGFRbeta expressed in baculovirus using poly (4:1 Glu, Tyr) peptide as substrate after 1 hr by ADP-Glo assay
Chain of Platelet-derived growth factor receptor beta (P09619 whole entry): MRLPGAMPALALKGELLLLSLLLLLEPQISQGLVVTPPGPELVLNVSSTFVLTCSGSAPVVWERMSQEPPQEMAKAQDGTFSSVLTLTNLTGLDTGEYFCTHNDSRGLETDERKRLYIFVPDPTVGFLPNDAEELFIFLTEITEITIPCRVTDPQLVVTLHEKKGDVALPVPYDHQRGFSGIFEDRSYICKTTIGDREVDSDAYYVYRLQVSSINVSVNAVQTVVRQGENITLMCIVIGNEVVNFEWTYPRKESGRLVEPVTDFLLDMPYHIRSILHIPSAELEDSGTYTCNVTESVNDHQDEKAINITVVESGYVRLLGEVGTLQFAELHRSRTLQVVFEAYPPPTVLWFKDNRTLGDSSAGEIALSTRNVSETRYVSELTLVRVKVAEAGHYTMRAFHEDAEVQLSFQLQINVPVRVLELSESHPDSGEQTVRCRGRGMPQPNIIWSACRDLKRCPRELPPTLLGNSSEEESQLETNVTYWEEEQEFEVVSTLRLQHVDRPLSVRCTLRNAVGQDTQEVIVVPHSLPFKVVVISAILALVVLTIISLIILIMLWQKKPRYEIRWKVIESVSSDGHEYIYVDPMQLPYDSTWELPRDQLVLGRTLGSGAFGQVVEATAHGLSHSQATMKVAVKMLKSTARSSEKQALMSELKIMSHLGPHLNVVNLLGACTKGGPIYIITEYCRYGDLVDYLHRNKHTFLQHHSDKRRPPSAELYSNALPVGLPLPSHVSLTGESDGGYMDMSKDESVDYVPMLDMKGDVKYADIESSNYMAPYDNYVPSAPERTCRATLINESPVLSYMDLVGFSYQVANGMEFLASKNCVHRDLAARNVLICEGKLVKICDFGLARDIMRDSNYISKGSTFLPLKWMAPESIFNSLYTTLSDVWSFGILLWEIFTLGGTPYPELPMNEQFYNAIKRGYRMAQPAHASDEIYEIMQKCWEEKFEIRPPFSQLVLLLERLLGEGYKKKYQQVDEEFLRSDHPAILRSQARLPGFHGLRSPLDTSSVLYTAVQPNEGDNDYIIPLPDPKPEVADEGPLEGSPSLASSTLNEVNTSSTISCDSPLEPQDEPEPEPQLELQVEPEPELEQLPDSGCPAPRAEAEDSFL

RAW264.7 [7] = assay: Antimigratory activity against mouse RAW264.7 cells assessed as inhibition of human LNCaP-MDV-CM mediated macrophage migration at 0.625 uM after 24 hrs by crystal violet staining based transwell assay relative to control; format: functional; conditions: RAW264.7, 24 h
In short: (§1)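 RAW264.7 cells, (2−4) × 10^5, were placed serum-free in the upper insert of a transwell. The lower chamber held conditioned medium from LNCaP cells grown 48 h in 10% FBS RPMI 1640 with 10 μM MDV3100 or DMSO. Compound at 0.625–5.0 μM was added to the top chamber for 24 h at 37 °C. Migrated cells were fixed in methanol, stained with 0.25% crystal violet and counted in six random fields at 200×. Three independent experiments.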

[8] = Oral bioavailability in Sprague-Dawley rat at 25 mg/kg administered via gavage measured up to 72 hrs by LC/MS analysis; format: ADME, organism-based; conditions: in vivo
In short: (§2)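 Male Sprague-Dawley rats, 4–6 weeks old, acclimatised 1 week, were dosed iv at 5 mg/kg or by oral gavage at 25 mg/kg. Vehicle was 2% DMSO, 4% EtOH, 4% castor oil, 90% H2O. Blood was drawn by orbital sinus puncture from 2 min to 72 h into heparinized tubes. Plasma was assayed by LC/MS with propranolol as internal standard. Three animals per group.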

RAW264.7 [9] = assay: Antimigratory activity against mouse RAW264.7 cells assessed as inhibition of human LNCaP-MDV-CM mediated macrophage migration at 1.25 uM after 24 hrs by crystal violet staining based transwell assay relative to control; format: functional; conditions: RAW264.7, 24 h; in short: as §1
[10] = Half life in Sprague-Dawley rat at 25 mg/kg administered via oral gavage measured up to 72 hrs by LC/MS analysis; format: ADME, organism-based; conditions: in vivo; in short: as §2
[11] = Half life in Sprague-Dawley rat at 5 mg/kg, iv measured up to 72 hrs by LC/MS analysis; format: ADME, organism-based; conditions: in vivo; in short: as §2
RAW264.7 [12] = assay: Downregulation of MMP9 mRNA expression in mouse RAW264.7 cells after 48 hrs by qRT-PCR analysis relative to DMSO; format: functional, cell-based
In short: (§3)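 RAW264.7 macrophages were treated 48 h with compound at 0.08, 0.4 or 2.0 μM, or DMSO vehicle. Total RNA was extracted with TRIzol and transcripts were quantified by qRT-PCR using gene-specific primers. Run three times, each in triplicate.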

Homo sapiens [13] = organism: Homo sapiens; assay: Selectivity ratio of IC50 for recombinant human wild type GST-tagged EGFR cytoplasmic domain (668 to 1210 residues) expressed in baculovirus to IC50 for recombinant human His-tagged CSF1R cytoplasmic domain (538 to 910 residues) expressed in baculovirus
In short: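 Z′-Lyte FRET assay with CSF1R or EGFR and 2 μM Tyr4 peptide substrate in 1× kinase buffer. ATP was supplied as a 100 μM solution, a stock and not the final concentration. Compounds were 3-fold serially diluted in DMSO. Reaction ran 1 h at room temperature, followed by 1 h development and a stop reagent. Phospho-peptide, no-ATP and DMSO controls were included. IC50 by curve fitting; mean of at least three independent experiments.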

Homo sapiens [14] = organism: Homo sapiens; assay: Selectivity ratio of IC50 for recombinant cytoplasmic human His-tagged KIT expressed in baculovirus to IC50 for recombinant human His-tagged CSF1R cytoplasmic domain (538 to 910 residues) expressed in baculovirus
RAW264.7 [15] = assay: Antimigratory activity against mouse RAW264.7 cells assessed as inhibition of human LNCaP-MDV-CM mediated macrophage migration after 24 hrs by crystal violet staining based transwell assay; format: functional, cell-based; in short: as §1
RAW264.7 [16] = assay: Antimigratory activity against mouse RAW264.7 cells assessed as inhibition of human LNCaP-MDV-CM mediated macrophage migration at 2.5 uM after 24 hrs by crystal violet staining based transwell assay relative to control; format: functional; conditions: RAW264.7, 24 h; in short: as §1
[17] = molecular target: Tyrosine-protein kinase ABL1 (Homo sapiens) (UniProt P00519); assay: Inhibition of human ABL1 (S229 to K512 residues) expressed in mammalian expression system at 100 nM by KINOMEscan assay relative to control
[18] = Cmax in Sprague-Dawley rat at 25 mg/kg administered via oral gavage measured up to 72 hrs by LC/MS analysis; format: ADME, organism-based; design: dose 25 mg/kg, route oral; conditions: in vivo; in short: as §2
[19] = molecular target: Platelet-derived growth factor receptor alpha (Homo sapiens, UniProt P16234); assay: Inhibition of recombinant cytoplasmic human GST-tagged PDGFRalpha expressed in baculovirus using poly (4:1 Glu, Tyr) peptide as substrate after 1 hr by ADP-Glo assay
Chain of Platelet-derived growth factor receptor alpha (P16234 whole entry, the tested form may be a part): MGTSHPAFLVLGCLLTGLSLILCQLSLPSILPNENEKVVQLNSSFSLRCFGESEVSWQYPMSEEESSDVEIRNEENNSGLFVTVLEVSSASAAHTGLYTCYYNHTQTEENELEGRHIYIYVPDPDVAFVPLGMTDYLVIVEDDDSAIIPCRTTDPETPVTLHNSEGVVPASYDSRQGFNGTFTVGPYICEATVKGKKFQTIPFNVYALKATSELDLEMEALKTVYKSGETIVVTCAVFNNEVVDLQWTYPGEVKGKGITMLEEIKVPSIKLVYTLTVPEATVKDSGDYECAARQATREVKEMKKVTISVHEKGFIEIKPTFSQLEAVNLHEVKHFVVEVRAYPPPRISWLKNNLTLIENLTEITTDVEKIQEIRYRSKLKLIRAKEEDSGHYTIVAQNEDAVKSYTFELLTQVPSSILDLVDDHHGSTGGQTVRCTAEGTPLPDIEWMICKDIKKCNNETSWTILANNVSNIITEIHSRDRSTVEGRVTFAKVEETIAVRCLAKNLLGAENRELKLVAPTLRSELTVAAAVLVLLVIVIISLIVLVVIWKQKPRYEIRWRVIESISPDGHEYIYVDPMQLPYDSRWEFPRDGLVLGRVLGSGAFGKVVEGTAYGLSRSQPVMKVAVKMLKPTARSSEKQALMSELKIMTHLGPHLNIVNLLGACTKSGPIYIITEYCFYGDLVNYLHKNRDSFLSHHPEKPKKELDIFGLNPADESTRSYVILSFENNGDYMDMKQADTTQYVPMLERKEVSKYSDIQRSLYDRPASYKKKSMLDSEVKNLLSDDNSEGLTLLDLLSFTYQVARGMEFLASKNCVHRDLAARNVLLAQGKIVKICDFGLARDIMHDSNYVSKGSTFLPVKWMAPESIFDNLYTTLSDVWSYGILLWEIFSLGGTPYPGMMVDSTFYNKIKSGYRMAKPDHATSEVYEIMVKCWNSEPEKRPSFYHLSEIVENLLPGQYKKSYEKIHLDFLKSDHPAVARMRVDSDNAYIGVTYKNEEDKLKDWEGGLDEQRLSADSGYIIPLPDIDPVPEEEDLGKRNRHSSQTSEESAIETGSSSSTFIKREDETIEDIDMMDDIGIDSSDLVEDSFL

[20] = molecular target: Fibroblast growth factor receptor 2 (Homo sapiens, UniProt P21802); assay: Inhibition of cytoplasmic recombinant human His-tagged FGFR2 (403 to 822 residues) expressed in baculovirus using tyr4 peptide as substrate after 1 hr by FRET-based Z'-Lyte assay
Chain of Fibroblast growth factor receptor 2 (P21802 whole entry, the tested form may be a part): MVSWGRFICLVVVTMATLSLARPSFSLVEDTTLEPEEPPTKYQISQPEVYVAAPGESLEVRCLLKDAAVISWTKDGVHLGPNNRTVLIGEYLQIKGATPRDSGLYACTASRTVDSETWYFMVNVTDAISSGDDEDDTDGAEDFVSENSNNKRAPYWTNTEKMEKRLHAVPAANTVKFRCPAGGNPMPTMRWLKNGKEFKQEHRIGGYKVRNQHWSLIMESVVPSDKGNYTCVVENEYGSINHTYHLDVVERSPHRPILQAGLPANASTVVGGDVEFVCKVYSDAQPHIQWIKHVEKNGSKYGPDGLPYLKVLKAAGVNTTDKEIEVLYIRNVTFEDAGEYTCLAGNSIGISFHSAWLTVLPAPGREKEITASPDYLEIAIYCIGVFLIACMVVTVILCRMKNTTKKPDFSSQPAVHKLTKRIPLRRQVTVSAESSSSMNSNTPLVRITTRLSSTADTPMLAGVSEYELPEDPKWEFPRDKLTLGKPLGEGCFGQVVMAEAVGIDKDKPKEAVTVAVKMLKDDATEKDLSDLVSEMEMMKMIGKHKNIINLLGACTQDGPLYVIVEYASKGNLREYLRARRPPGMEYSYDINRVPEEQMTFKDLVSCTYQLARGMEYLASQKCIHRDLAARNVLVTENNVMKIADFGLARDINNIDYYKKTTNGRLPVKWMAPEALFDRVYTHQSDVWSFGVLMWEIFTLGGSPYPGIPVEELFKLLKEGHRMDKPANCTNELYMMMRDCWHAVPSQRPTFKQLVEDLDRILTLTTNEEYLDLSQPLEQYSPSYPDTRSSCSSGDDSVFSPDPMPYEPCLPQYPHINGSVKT

[21] = molecular target: Epidermal growth factor receptor (Homo sapiens, UniProt P00533); assay: Inhibition of recombinant human wild type GST-tagged EGFR cytoplasmic domain (668 to 1210 residues) expressed in baculovirus using tyr4 peptide as substrate after 1 hr by FRET-based Z'-Lyte assay
RAW264.7 [22] = assay: Downregulation of ARG1 mRNA expression in mouse RAW264.7 cells after 48 hrs by qRT-PCR analysis relative to DMSO; format: functional, cell-based; in short: as §3
RAW264.7 [23] = assay: Downregulation of VEGFA mRNA expression in mouse RAW264.7 cells after 48 hrs by qRT-PCR analysis relative to DMSO; format: functional, cell-based; in short: as §3

CCC(=O)N1CC[C@H](N2C(=O)N(c3cc(OC)ccc3Cl)Cc3cnc(Nc4ccc(N5CCN(C6COC6)CC5)c(C)c4)nc32)C1
Ratio IC50 (Homo sapiens [1]): 10 to 35
inhibition [2]: > 90%
inhibition [3]: > 90%
inhibition at 0.08 µM (RAW264.7 [4]): 70%
Ratio IC50 (Homo sapiens [5]): 10 to 35
IC50 [6]: 106 nM
inhibition at 0.625 µM (RAW264.7 [7]): 44.5%
bioavailability [8]: 44.4%
inhibition at 1.25 µM (RAW264.7 [9]): 52.7%
half-life [10]: 1.08 h
half-life [11]: 1.08 h
Activity (RAW264.7 [12]): Dose-dependent effect
Ratio IC50 (Homo sapiens [13]): 120
Ratio IC50 (Homo sapiens [14]): 10 to 35
inhibition (RAW264.7 [15]): Dose-dependent effect
inhibition at 2.5 µM (RAW264.7 [16]): 60.6%
inhibition [17]: > 90%
Cmax [18]: 2520 ng/mL
IC50 [19]: 74 nM
IC50 [20]: 27 nM
IC50 [21]: 360 nM
Activity (RAW264.7 [22]): Dose-dependent effect
Activity (RAW264.7 [23]): Dose-dependent effect
